Results pooled from the literature.
Target: NUAK family SNF1-like kinase 2 (NUAK2, Homo sapiens, UniProt Q9H093)
Residues used in one study (Q9H093 1-628): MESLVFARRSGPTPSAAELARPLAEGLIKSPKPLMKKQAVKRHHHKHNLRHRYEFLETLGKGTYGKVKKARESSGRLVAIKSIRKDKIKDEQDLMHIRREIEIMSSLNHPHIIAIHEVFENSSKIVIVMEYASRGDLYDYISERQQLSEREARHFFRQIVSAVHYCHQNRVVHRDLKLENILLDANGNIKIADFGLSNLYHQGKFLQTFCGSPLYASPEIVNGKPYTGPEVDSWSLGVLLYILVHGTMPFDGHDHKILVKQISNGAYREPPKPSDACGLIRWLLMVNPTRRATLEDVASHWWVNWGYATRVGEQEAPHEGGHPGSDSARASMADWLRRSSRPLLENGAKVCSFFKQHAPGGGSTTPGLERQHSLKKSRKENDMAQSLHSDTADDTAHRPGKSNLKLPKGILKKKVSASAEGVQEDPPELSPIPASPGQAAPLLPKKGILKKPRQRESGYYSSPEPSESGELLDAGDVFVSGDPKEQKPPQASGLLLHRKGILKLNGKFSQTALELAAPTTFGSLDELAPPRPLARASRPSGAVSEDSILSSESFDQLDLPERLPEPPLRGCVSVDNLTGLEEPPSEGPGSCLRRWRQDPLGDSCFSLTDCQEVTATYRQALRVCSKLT

CC(C)(C)c1nc2c(s1)c1nc(N)ncc1c1ccc(NS(=O)(=O)c3c(F)cccc3F)c(F)c12  remaining activity (enzyme activity; inhibitor; radiometric; 1 µM): 81%
CN1CC(Oc2cnc(C#N)cc2-c2ccn3nc(NC(=O)C4CC4)cc3c2)C1  inhibition (enzyme activity; inhibitor; 1 µM): -8%
O=C1Nc2ccc(Cl)cc2C1=Cc1cc(Cl)c(O)c(Cl)c1  remaining signal (cell-free assay; 0.5 µM): 78.7%
COc1ccc2c(O[C@@H]3C[C@H]4C(=O)N[C@]5(C(=O)O)CC5/C=C\CCCCC[C@H](NC(=O)OC5CCCC5)C(=O)N4C3)cc(-c3csc(NC(=O)C(C)C)n3)nc2c1C (some centres unmarked)  remaining binding (cell-free assay; competition with immobilised ligand; 1 µM): 91%
O=C(Nc1cnn(-c2csc(C(=O)NC3COC3)c2)c1)Nc1c(F)cccc1Cl  remaining activity (enzyme activity; inhibitor; 5 µM): 97.8%
CN(c1ccnc(CNc2nc(Nc3ccc4c(c3)CC(=O)N4)ncc2C(F)(F)F)n1)S(C)(=O)=O  remaining binding (cell-free assay; competition with immobilised ligand; 1 µM): 7.6%
CC(C)(O)[C@H]1CC[C@H](Nc2ccc3ncc(-c4cccc(C(F)(F)F)c4)n3n2)CC1  remaining activity (enzyme activity; inhibitor; 1 µM): 84.9%
COc1cc(-c2cn(C3CCc4c(F)cccc4N(CC(F)(F)F)C3=O)nn2)ccc1-n1cnc(C)c1 (centres unmarked)  remaining binding (cell-free assay; competition with immobilised ligand; 1 µM): 100%
COc1cc(Cl)c(C(=O)N[C@@H](CN[C@H]2CC[C@@H](N)CC2)Cc2ccc(C#N)cc2)cc1-c1ccc(CN[C@H](C)c2ccc(C)cc2)o1  remaining activity (enzyme activity; inhibitor; 1 µM): 93%
C#Cc1cccc(Nc2ncnc3cc(OCCOC)c(OCCOC)cc23)c1  remaining signal (cell-free assay; 0.5 µM): 95.3%
Nc1ncnc2occ(-c3ccc(NC(=O)Nc4cc(C(F)(F)F)ccc4F)cc3)c12  remaining signal (cell-free assay; inhibitor; 20 µM): 30%
CC/C(=N\NC(=O)NCc1cccc(O)c1)c1ccc(O)c(C)c1O  inhibition (enzyme activity; inhibitor; 0.1 µM): 12.5%
N#CCCc1ccc2c(c1)-c1[nH]c3ccc([N+](=O)[O-])cc3c1CC(=O)N2  remaining signal (cell-free assay; 0.5 µM): 67.6%
CC(C)(C)c1nc(-c2cccc(NS(=O)(=O)c3c(F)cccc3F)c2F)c(-c2ccnc(N)n2)s1  remaining activity (enzyme activity; inhibitor; radiometric; 1 µM): 90%
O=C(O)c1cc(-c2ccc(C3CCNCC3)cc2)c2ccc(-c3ccc(C(F)(F)F)cc3)cc2c1  remaining binding (cell-free assay; competition with immobilised ligand; 1 µM): 100%
Cc1ccc(C(=O)Nc2ccc(CN3CCN(C)CC3)c(C(F)(F)F)c2)cc1C#Cc1cnc2cccnn12  remaining activity (enzyme activity; inhibitor; 23.5 nM): 84%
O=C(Nc1cnn(-c2csc(C(=O)NC3COC3)c2)c1)Nc1ccccc1Cl  remaining activity (enzyme activity; inhibitor; 5 µM): 99.8%
